{"data": "Experimental data pooled from the literature", "target": "Calcium/calmodulin-dependent protein kinase kinase 2 (CAMKK2, Homo sapiens, UniProt Q96RR4)", "note": "Each line is one published result; the experiments were not run side by side."}
{"Structure (SMILES)": "CC(C)(C)c1cc(C=C(C#N)C#N)cc(Br)c1O", "observed": "enzyme activity", "mode": "inhibitor", "concentration": "0.5 µM", "endpoint": "remaining activity", "result": "92.5%"}
{"Structure (SMILES)": "Cn1cncc1[C@](O)(COc1ccc(C#N)cc1-c1ccc(OC(F)(F)F)cc1)c1ccc(C#N)cc1", "observed": "cell-free assay", "technique": "competition with immobilised ligand", "concentration": "1 µM", "endpoint": "remaining binding", "result": "100%"}
{"Structure (SMILES)": "COc1ncccc1-c1cnn2ccc(N3CCN(C(=O)OC(C)C)CC3)nc12", "observed": "binding", "technique": "competition with immobilised ligand", "concentration": "1 µM", "endpoint": "remaining binding", "result": "88%"}
{"Structure (SMILES)": "N#CC1(c2ccccn2)CCN(Cc2cc(C(=O)O)c(=O)n3ccccc23)CC1", "observed": "cell-free assay", "technique": "competition with immobilised ligand", "concentration": "1 µM", "endpoint": "remaining binding", "result": "100%"}
{"Structure (SMILES)": "Nc1ncc(-c2nc(N3CCOCC3)nc(N3CCOCC3)n2)c(C(F)F)n1", "observed": "binding", "technique": "competition with immobilised ligand", "concentration": "10 µM", "endpoint": "remaining binding", "result": "65%"}
{"Structure (SMILES)": "Cc1nn(C)cc1-c1nc2c(N3CCN(Cc4ccc(Cl)cc4)CC3)c(Cl)cnc2[nH]1", "observed": "binding", "technique": "competition with immobilised ligand", "concentration": "1 µM", "endpoint": "remaining binding", "result": "100%"}
{"Structure (SMILES)": "Cn1cc(-c2cccc(N3CCc4c(sc5c4CC(C)(C)C5)C3=O)c2CO)cc(Nc2ccncn2)c1=O", "observed": "enzyme activity", "mode": "inhibitor", "concentration": "1 µM", "endpoint": "inhibition", "result": "-7%"}
{"Structure (SMILES)": "O=c1[nH]c2ccccc2n1C1CCN(Cc2ccc(-c3[nH]c4cc5ncnc5cc4nc3-c3ccccc3)cc2)CC1", "observed": "cell-free assay", "concentration": "0.5 µM", "endpoint": "remaining signal", "result": "112%"}
